Laboratory results: ChEMBL document CHEMBL1138098, “Novel 1,4-benzodiazepine-2,5-diones as Hdm2 antagonists with improved cellular activity” (Bioorg Med Chem Lett, 2006)

Key:
JAR [1] = assay: Induction of PIG3 production in JAR cells at 1.1 uM; type: functional, Homo sapiens
Summary of the method: (§1)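 JAR cells were treated with compound at 1.1, 3.3, 10 or 30 μM. PIG-3 protein was measured by ELISA and normalized to cellular protein, reported as ng/mg.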

JAR [2] = assay: Induction of PIG3 production in JAR cells at 3.3 uM; type: functional, Homo sapiens; summary of the method: as §1
JAR [3] = assay: Induction of PIG3 production in JAR cells at 10 uM; type: functional, Homo sapiens; summary of the method: as §1
JAR [4] = assay: Induction of PIG3 production in JAR cells at 30 uM; type: functional, Homo sapiens; summary of the method: as §1
[5] = target: E3 ubiquitin-protein ligase Mdm2 (Homo sapiens, UniProt Q00987); assay: Inhibition of p53-Hdm2 interaction by FP assay
E3 ubiquitin-protein ligase Mdm2, sequence (Q00987 whole entry): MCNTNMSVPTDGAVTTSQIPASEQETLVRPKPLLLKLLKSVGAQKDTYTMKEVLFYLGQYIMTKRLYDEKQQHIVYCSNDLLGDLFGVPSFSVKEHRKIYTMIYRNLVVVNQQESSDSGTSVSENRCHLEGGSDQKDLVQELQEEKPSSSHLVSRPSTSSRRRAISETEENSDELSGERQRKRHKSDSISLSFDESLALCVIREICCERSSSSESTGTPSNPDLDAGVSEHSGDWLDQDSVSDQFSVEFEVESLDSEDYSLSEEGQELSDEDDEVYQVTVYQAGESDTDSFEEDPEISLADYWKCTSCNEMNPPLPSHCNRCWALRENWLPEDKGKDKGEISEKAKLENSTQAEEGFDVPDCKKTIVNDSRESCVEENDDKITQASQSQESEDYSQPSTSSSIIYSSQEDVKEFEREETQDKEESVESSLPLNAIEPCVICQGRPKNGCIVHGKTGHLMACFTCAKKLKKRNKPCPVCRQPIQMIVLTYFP

SMILES	Activity (JAR [1]) [ng/mg]	Activity (JAR [2]) [ng/mg]	Activity (JAR [3]) [ng/mg]	Activity (JAR [4]) [ng/mg]	IC50 [5] [µM]
CC(c1ccc(Cl)cc1N)N1C(=O)c2cc(I)ccc2N(CCCCC(=O)O)C(=O)[C@@H]1c1ccc(Cl)cc1 (stereo not given in full)	44	77	–	–	–
Nc1cc(Cl)ccc1CN1C(=O)c2cc(I)ccc2N(CCCCC(=O)O)C(=O)[C@@H]1c1ccc(Cl)cc1	47	74	196	–	–
C[C@H](c1cc(O)c(Cl)cc1N)N1C(=O)c2cc(I)ccc2N(CCN2CCOCC2)C(=O)[C@@H]1c1ccc(Cl)cc1	34	54	111	–	–
COCCOCCN1C(=O)[C@H](c2ccc(Cl)cc2)N([C@H](C)c2ccc(Cl)cc2N)C(=O)c2cc(I)ccc21	78	218	375	–	–
C[C@H](c1cc(F)c(Cl)cc1N)N1C(=O)c2cc(I)ccc2N(CCN2CCOCC2)C(=O)[C@@H]1c1ccc(Cl)cc1	37	110	313	–	–
CN(C)CCCN1C(=O)[C@H](c2ccc(Cl)cc2)N(Cc2ccc(Cl)cc2N)C(=O)c2cc(I)ccc21	36	68	-92	–	–
C[C@H](c1ccc(Cl)cc1N)N1C(=O)c2cc(I)ccc2N(CCN2CCOCC2)C(=O)[C@@H]1c1ccc(Cl)cc1	79	234	395	–	–
CN(C)CCCCN1C(=O)[C@H](c2ccc(Cl)cc2)N(Cc2ccc(Cl)cc2N)C(=O)c2cc(I)ccc21	32	79	-136	–	–
CC(c1ccc(Cl)cc1)N1C(=O)c2cc(I)ccc2N(CCCCC(=O)O)C(=O)[C@@H]1c1ccc(Cl)cc1 (stereo not given in full)	60	79.7	208.7	484.3	–
CN1CCN(CCCCN2C(=O)[C@H](c3ccc(Cl)cc3)N(Cc3ccc(Cl)cc3N)C(=O)c3cc(I)ccc32)CC1	43	125	32	–	–
Nc1cc(Cl)ccc1CN1C(=O)c2cc(I)ccc2N(CCCN2CCOCC2)C(=O)[C@@H]1c1ccc(Cl)cc1	55	184	375	–	–
C=CCOc1cc(Cl)ccc1CN1C(=O)c2cc(I)ccc2N(CCOCCOC)C(=O)[C@@H]1c1ccc(Cl)cc1	–	–	–	–	> 12.5
CN1CCN(CCCN2C(=O)[C@H](c3ccc(Cl)cc3)N(Cc3ccc(Cl)cc3N)C(=O)c3cc(I)ccc32)CC1	57	198	385	–	–
COCCOCCN1C(=O)[C@H](c2ccc(Cl)cc2)N(Cc2ccc(Cl)cc2O)C(=O)c2cc(I)ccc21	62.3	74	99	–	–
